# Screens (PubChem BioAssay)
# The list is not random: actives were taken first. Their share in the collection is about 2.6%.
# VLA-4 inh = inhibition in human VLA-4 binding assay, primary screen, VLA-4 allosteric modulator project, MLPCN library, flow cytometry, VLA-4 expressing cells; Integrin alpha-4 (Homo sapiens), P13612; ligand binding flow cytometry; inhibition, % (about 7 µM as worked out from the volumes in the protocol); 330,000 tested, 0.2% active; AID 2557, 2010; in the data active means inhibition above about 50%
# Rce1 inhib = yeast Rce1p protease inhibitors, primary screen, biochemical, fluorescence, cell-free homogeneous; CAAX prenyl protease 2 (Saccharomyces cerevisiae (strain ATCC 204508 / S288c)), Q03530; yeast membranes, quenched prenylated peptide cleavage fluorescence; 290,000 tested, 0.27% active; calls only;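 active means fall in fluorescence gain of 50% or more versus controls, with final raw signal at or below 3038400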;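 further: plate controls were neutral control wells for no effect and wells lacking membranes for full effect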
# Target sequence (Q03530 whole entry, looked up): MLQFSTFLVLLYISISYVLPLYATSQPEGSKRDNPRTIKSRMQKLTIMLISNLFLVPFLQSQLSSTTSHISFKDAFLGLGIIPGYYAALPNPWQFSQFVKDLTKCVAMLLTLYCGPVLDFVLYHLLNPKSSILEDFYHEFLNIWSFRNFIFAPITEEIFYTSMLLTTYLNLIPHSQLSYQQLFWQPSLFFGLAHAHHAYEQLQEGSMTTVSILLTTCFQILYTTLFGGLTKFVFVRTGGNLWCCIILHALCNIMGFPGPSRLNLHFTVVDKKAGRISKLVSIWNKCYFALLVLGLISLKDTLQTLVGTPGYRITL
# TAAR1 antag = human TAAR1 antagonists, primary screen, Fluo-8 calcium fluorescence, CHO RD-HGA16 cells | Trace amine-associated receptor 1 (Homo sapiens), Q96RJ0 | antagonist | inhibition, % at 3 µM | 360,000 tested, 1.5% active;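 active means inhibition above a per-plate cutoff, the mean inhibition of test compounds on that plate plus 3 SD, cut at about 49% in these data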;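 further: 0% = DMSO plus EC80 beta-PEA response and 100% = DMSO alone without agonist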
# Target sequence (Q96RJ0 whole entry, looked up): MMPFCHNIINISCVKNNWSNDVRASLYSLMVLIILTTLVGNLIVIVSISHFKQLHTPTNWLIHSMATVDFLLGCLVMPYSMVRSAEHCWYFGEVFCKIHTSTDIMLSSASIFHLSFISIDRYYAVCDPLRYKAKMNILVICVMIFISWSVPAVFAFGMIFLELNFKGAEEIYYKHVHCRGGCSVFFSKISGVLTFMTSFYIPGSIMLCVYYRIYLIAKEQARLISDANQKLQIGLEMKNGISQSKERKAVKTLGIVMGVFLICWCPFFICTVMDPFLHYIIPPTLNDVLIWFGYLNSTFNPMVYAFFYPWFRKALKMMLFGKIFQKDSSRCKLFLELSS
#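 Test system: RD-HGA16 CHO cells with stable hTAAR1 and Gα16 / Probe or stimulus: EC80 β-phenethylamine stimulus / Times: seeding 17-24 h prior, 75-min 37 °C, 30-min RT dye loading / Detection: Fluo-8 calcium-sensitive fluorescence / Read-out basis: % inhibition scaled between DMSO and EC80 PEA controls / Repeats: singlicate, one well per test compound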
# TAAR1 agonist = human TAAR1 agonists, primary screen, Fluo-8 calcium fluorescence, CHO RD-HGA16 cells. 360,000 tested, 0.99% active. vehicle wells 0%, saturating PEA agonist 100%. activation, % at 3 µM;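 active means activation above the mean activation of all test compounds in the run plus 3 SD, cut at about 38% in these data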
#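 Benchmarks: low control DMSO, high control PEA (EC100); System: CHO RD-HGA16 cells carrying human TAAR1 plus Gα16; Detection: Fluo-8 fluorescence, 5 s baseline then 140 s kinetic read; Schedule: 17-24 h plating, Fluo-8 75 min 37 °C, 30 min RT; Read-out basis: % activation from peak over basal fluorescence ratio, DMSO-to-PEA scaled.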
# Platelet DG rel = inhibitors of platelet dense granule secretion, primary screen, cell-based, MLPCN, human platelets; human platelet-rich plasma, SFLLRN dense granule ATP release, luminescence; inhibition, %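 (compounds screened at 7.5 µM in platelet-rich plasma)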; 300,000 tested, 0.22% active; AID 1663, 2009;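 active means mean replicate score, as percent of positive control, at or above 50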
# TAAR1 nonsel count = nonselective antagonists in TAAR1 counter-screen cells, counter-screen for hTAAR1 antagonist project, cell-based, fluorescence, calcium; shares compounds with TAAR1 antag; counterscreen cell line, antagonist mode; inhibition, % at 3 µM; 2,400 tested, 77% active; in the data active means inhibition above about 22%;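 further: CHO-Ga16 host cells stimulated with ATP at an EC80 level; 0% = agonist EC80 plus vehicle and 100% = vehicle without agonist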
# TAAR1 antag conf = human TAAR1 antagonists, retest of hits, confirmation, cell-based, fluorescence | inhibition, % at 3 µM | TAAR1-expressing cells, fluorescence antagonist read-out | AID 651785, 2012 | shares compounds with TAAR1 antag | 2,400 tested, 40% active; in the data active means inhibition above about 49%;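 further: CHO-Ga16 host cells challenged with agonist PEA near its EC80; 0% = agonist at EC80 plus vehicle and 100% = vehicle with no agonist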
# Ga16 ag counter = calcium activation in Ga16-expressing cells, counter-screen for TAAR1 antagonist project, cell-based, fluorescence. shares compounds with TAAR1 antag. agonist counterscreen. activation, % at 3 µM. 2,400 tested, 18% active; in the data active means activation above about 12%;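 further: 0% = vehicle wells and 100% = saturating stimulus response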
# TAAR1 ag counter = TAAR1 activation by candidate antagonists – cell-based, fluorescence, counter-screen for TAAR1 antagonist project; hTAAR1 cell line, agonist mode; 2,400 tested, 2% active; activation, % at 3 µM; shares compounds with TAAR1 antag; AID 651955, 2012; in the data active means activation above about 37%;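 further: CHO cells stably expressing TAAR1 with calcium dye readout; 0% = DMSO vehicle and 100% = full agonist response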
# Starred values were filed as active, the others as inactive; i = inactive; nt = no result shown.
SMILES,VLA-4 inh,Rce1 inhib,TAAR1 antag,TAAR1 agonist,Platelet DG rel,TAAR1 nonsel count,TAAR1 antag conf,Ga16 ag counter,TAAR1 ag counter
COc1ccc(NC(=O)Cc2csc(NC(=O)Nc3ccccc3OC)n2)c(OC)c1,-17.3,i,69.5*,14.7,-4.1,16.9,37.9,9.3,9.9
O=C(CSc1ccc(Cl)cc1)N1CCN(c2c(Cl)cccc2[N+](=O)[O-])CC1,3.9,i,65.2*,4.9,-31.2,25.0*,38.1,3.1,-2.4
COc1cc(NC(=O)COc2ccccc2Cl)ccc1NC(=O)c1cccs1,7.3,i,57.0*,8.4,5.0,23.6*,43.0,5.1,5.8
COCCN1Cc2cc(C(=O)OC)c3c(c2C1=O)c1cc(OC)ccc1n3C(=O)c1ccccc1,nt,nt,74.3*,15.3,nt,34.2*,58.1*,7.3,7.8
Cc1ccccc1Cn1cccc1/C=C1/C(=N)N2C=CSC2=NC1=O,-15.8,i,61.7*,10.0,-2.6,32.5*,42.8,5.2,5.7
O=C(Nc1cc(-c2nc3ncccc3o2)ccc1Cl)c1cccs1,1.7,i,60.1*,5.8,-3.8,11.9,25.8,4.4,0.9
COc1ccc(C2Nc3ccccc3C(=O)N2Cc2ccccc2)cc1 (stereo not drawn),16.6,i,5.0,0.4,1.4,nt,nt,nt,nt
COc1cccc(OCc2cc(C(=O)N(Cc3ccccc3)CC3CC3)no2)c1,21.8,i,54.5*,1.9,-2.3,28.1*,40.4,8.9,16.7
O=C(NC1CCCc2ccccc21)c1ccc(Br)cc1 (stereo not drawn),14.5,i,-21.1,-1.7,-5.5,nt,nt,nt,nt
COCCn1c(SCC(=O)Nc2ccccc2)nc2c(oc3ccccc32)c1=O,7.3,i,5.3,0.7,1.2,nt,nt,nt,nt
COCCN1Cc2cc(C(=O)OC)c3c(c2C1=O)c1cc(F)ccc1n3C(=O)c1ccccc1,nt,nt,74.0*,12.8,nt,32.3*,49.3*,7.6,7.2
Cc1nc2ccccc2c2c(N)c3ccccc3n12,-26.2,i,56.4*,10.3,-10.4,22.3*,33.4,7.0,6.6
COC(=O)[C@]12CCCCC=C1N(Cc1cccc3ccccc13)C(=O)[C@H](CC(=O)NCc1ccccc1)C2,nt,nt,42.1,1.8,nt,nt,nt,nt,nt
COc1ccc(C2=NOC(Cn3nc(C(=O)NCc4cccc(Br)c4)cc3-c3ccccc3)C2)cc1 (stereo not drawn),-12.4,nt,56.5*,11.7,nt,29.7*,36.2,6.3,2.5
CCC(=O)Nc1ccc(OCC2CCCO2)cc1 (stereo not drawn),9.9,i,-7.7,1.9,-1.9,nt,nt,nt,nt
CC(C)CC(NS(=O)(=O)OCC(Cl)(Cl)Cl)c1ccccc1 (stereo not drawn),-4.4,i,86.2*,19.9,2.4,13.1,48.2,3.8,4.9
CC1(Cc2ccccc2Cl)C(=O)Nc2c(Cl)ccc(Cl)c21 (stereo not drawn),nt,nt,56.8*,3.0,nt,0.0,31.9,15.3*,31.7
COc1cccc(NC(=O)C2CCN(C(=O)[C@@H]3Cc4ccccc4CN3C(=O)OC(C)(C)C)CC2)c1,-22.9,i,52.6*,14.6,-1.8,24.5*,44.3,9.9,15.1
C/C=C(/C)C(=O)O[C@@H]1c2c(ccc3ccc(=O)oc23)O[C@@H]1C(C)(C)OC(=O)/C(C)=C\C,-15.6,i,59.5*,6.2,0.3,20.5,24.4,8.9,3.5
C[C@H]1[C@@H](c2ccccc2)Oc2c(Cl)cccc2S(=O)(=O)N1C,nt,nt,13.4,-0.2,nt,nt,nt,nt,nt
CC1(Cc2ccccc2F)C(=O)Nc2c(Cl)ccc(Cl)c21 (stereo not drawn),nt,nt,13.6,7.2,nt,nt,nt,nt,nt
O=C(COc1ccccc1C(=O)O)Nc1ccc(SC(F)F)cc1,3.2,i,-12.6,1.4,-1.4,nt,nt,nt,nt
O=C(CSc1nnnn1C1CCCC1)NCCc1ccccc1,6.2,i,55.0*,27.4,-2.8,10.1,72.6*,-0.1,52.3*
CCOC(=O)C1=CCN(S(=O)(=O)c2ccc(C)cc2)C1c1cccc2ccccc12 (stereo not drawn),nt,nt,-13.7,-1.0,nt,nt,nt,nt,nt
O=C(NCc1ccccc1)C(c1ccc(O)cc1)N(C(=O)c1cnccn1)c1ccccc1 (stereo not drawn),-7.1,i,62.7*,16.5,-4.5,33.7*,52.6*,10.6,10.7
SMILES,VLA-4 inh,Rce1 inhib,TAAR1 antag,TAAR1 agonist,Platelet DG rel,TAAR1 nonsel count,TAAR1 antag conf,Ga16 ag counter,TAAR1 ag counter
C[C@@H]1ON(C)[C@H]2C[C@H]3c4[nH]c5cccc(-c6ccc7c(c6)OCO7)c5c4CCN3C(=O)[C@@H]12,nt,nt,55.6*,9.0,nt,23.1*,40.3,7.4,10.5
COC(=O)[C@]12C[C@H](CC(=O)N3CCSCC3)C(=O)N(CCC3=CCCCC3)C1=C[C@H](C(C)(C)C)O[C@@H]2C,nt,nt,-57.6,-1.6,nt,nt,nt,nt,nt
O=C(Nc1ccc(N2CCN(C(=O)c3ccccc3)CC2)cc1)c1cc2ccccc2o1,4.6,nt,77.0*,14.8,nt,44.0*,62.0*,9.8,14.1
O=C(Nc1cccnc1)c1sc(Nc2ccccc2)nc1-c1ccccc1,8.7,i,58.6*,13.7,-8.7,34.4*,36.8,8.3,10.9
N#C/C(=C\c1cc2ccccc2nc1N1CCOCC1)C(=O)Nc1ccc(N2CCOCC2)cc1,0.7,i,58.7*,12.6,-0.5,30.2*,46.0,8.8,6.2
COc1ccccc1NC(=O)c1ccc(NC(=O)COC(=O)c2ccc(O)cc2)cc1,-1.1,nt,64.8*,17.7,nt,25.5*,41.1,9.6,9.9
COc1ccccc1CN(Cc1nc2ccccc2c(=O)[nH]1)S(=O)(=O)c1ccc(C)cc1,-4.2,i,52.7*,1.2,-3.9,14.5,37.9,7.6,10.5
O=C(NNC(=O)c1cc(-c2ccccc2)nc2ccccc12)Nc1cccc(Cl)c1,22.0,i,80.1*,9.9,17.0,38.9*,57.4*,7.7,6.0
COCCCNC(=O)c1cc(-c2cccnc2)nc2ccccc12,-4.7,i,9.7,1.8,1.7,nt,nt,nt,nt
O=C(O)CCc1ccc(-c2cccs2)n1CCC(=O)O,7.8,i,-4.4,3.0,2.6,nt,nt,nt,nt
